# PP1 inh – PP1-alpha phosphatase inhibitors, primary screen, counter-screen for PP5 inhibitor project, biochemical, fluorescence, OMFP substrate, single point. Serine/threonine-protein phosphatase PP1-alpha catalytic subunit (Homo sapiens), P62136. purified PP1alpha. inhibition, % at 6.7 µM. actives 0.9% (n = 320,000). AID 2235, 2010;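 active = inhibition above the mean inhibition of all tested compounds plus 3 SD, computed separately for each screening campaign, cut at about 15% in these data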
# Target sequence (P62136 whole entry, looked up): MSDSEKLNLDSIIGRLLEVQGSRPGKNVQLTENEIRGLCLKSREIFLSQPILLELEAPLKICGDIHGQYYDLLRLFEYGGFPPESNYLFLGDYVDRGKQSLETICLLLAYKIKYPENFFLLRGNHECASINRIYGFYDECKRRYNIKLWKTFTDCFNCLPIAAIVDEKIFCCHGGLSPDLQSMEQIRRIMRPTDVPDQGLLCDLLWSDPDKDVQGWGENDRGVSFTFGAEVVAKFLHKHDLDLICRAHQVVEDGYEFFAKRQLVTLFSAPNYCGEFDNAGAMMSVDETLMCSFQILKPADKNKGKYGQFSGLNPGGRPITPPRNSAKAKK
# EBNA-1 inhibitor – EBNA-1 DNA-binding inhibitors, primary screen, biochemical, fluorescence polarization; inhibition, % at 14.8 µM; actives 0.34% (n = 300,000); in the data active = inhibition above about 28%
# HCV core dimer – inhibitors of HCV core protein dimerization, primary screen, biochemical, TR-FRET, high-throughput; TR-FRET GST/Flag-core106 dimerization, 1536-well; inhibition, % at 5 µM; actives 0.33% (n = 300,000); AID 1899, 2009;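 active = inhibition above the mean of all tested compounds plus 3 SD, set per screening campaign, cut at about 45% in these data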
#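 System: GST-tagged and Flag-tagged HCV core protein residues 1-106 / Input: core106 proteins, GST 13.5 nM and Flag 17 nM / Buffer or medium: KF-containing HEPES buffer, pH 7.45, DTT, CHAPS, BSA / Probe or stimulus: Eu-anti-GST and XL665-anti-Flag labelled anti-tag antibodies / Schedule: 4 h, 22.5 °C incubation / Technique: TR-FRET 671 and 617 nm emission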
# HCV NS3 hel inh – inhibitors of HCV NS3 helicase, primary screen, biochemical, Cy5 molecular beacon fluorescence. actives 0.56% (n = 290,000). inhibition, % at 10.9 µM. NS3 helicase DNA unwinding;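 active = inhibition above the mean of all tested compounds plus 3 SD, set per campaign, cut at about 35% in these data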
#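 Control set: DMSO versus 110 µM thioflavine S; Material: NS3 helicase fragment of HCV; Measured by: Cy5 fluorescence at 0 and 60 min, beacon hairpin quenching; Read-out basis: percent inhibition from t60/t0 fluorescence ratio; Times: reaction time 60 min, 25 °C; Repeats: single replicate; Compound dosing: single dose, 10.9 µM nominal final, DMSO 0.8% final.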
# ZTA DNA inh – blocks Epstein-Barr virus ZTA, an EBNA-1 counter-screen. P03206. ZTA-DNA binding, fluorescence polarization. inhibition, % at 11 µM. actives 0.15% (n = 320,000). AID 2234; in the data active = inhibition above about 33%
# Target sequence (P03206 whole entry, looked up): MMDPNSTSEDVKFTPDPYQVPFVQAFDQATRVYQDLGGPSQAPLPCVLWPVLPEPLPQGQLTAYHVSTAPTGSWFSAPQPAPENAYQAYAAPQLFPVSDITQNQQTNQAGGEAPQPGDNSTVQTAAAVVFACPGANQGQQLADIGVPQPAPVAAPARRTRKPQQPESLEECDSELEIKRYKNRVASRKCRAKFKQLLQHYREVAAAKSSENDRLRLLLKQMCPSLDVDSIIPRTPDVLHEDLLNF
# EBNA-1 inh conf – EBNA-1 DNA-binding inhibitors, retest, confirmation, biochemical, fluorescence polarization, triplicate; shares compounds with EBNA-1 inhibitor; Recombinant EBNA-1 DBD, Cy5-DNA fluorescence polarization; inhibition, % at 14.8 µM; actives 35% (n = 830);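 active = mean inhibition across replicates above a set limit taken from the earlier primary screen, cut at about 28% in these data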
# ZTA counter trip – EBV Zta DNA binding inhibitors, counter-screen for EBNA-1 inhibitor project, biochemical, fluorescence polarization, triplicate; shares compounds with EBNA-1 inhibitor; Zta-ZRE DNA binding, Cy5 fluorescence polarization; inhibition, % at 11.1 µM; 830 tested, under 10 active; AID 2328, 2010;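 active = mean inhibition over triplicates above a set limit taken from the primary EBNA-1 screen, cut at about 37% in these data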;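 also: purified full length Zta protein with Cy5 labeled ZRE DNA probe; inhibitors lower polarization by freeing the labeled DNA probe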
# Numbers stand for hits; i = inactive; nt = not tested or not shown; + = active, no number. Hits are enriched below; roughly 1.9% of the tested compounds scored in any of these assays.
SMILES,PP1 inh,EBNA-1 inhibitor,HCV core dimer,HCV NS3 hel inh,ZTA DNA inh,EBNA-1 inh conf,ZTA counter trip
C#Cc1cccc(NC(=O)c2ccc(Cl)cc2Cl)c1,i,i,i,i,i,nt,nt
CCc1noc(C)c1C(=O)Nc1cc(S(=O)(=O)N2CCOCC2)ccc1OCC(F)(F)F,i,79.0,i,nt,i,i,i
CCOC(=O)c1cnc(SCc2nc(N)nc(Nc3ccc(F)cc3)n2)nc1N,i,49,i,i,i,i,i
O=C(OCC(=O)c1ccc(Cl)s1)c1ccccn1,i,i,i,i,i,nt,nt
CC(C)Cn1c(N)c(C(=O)COC(=O)c2cccnc2Cl)c(=O)n(C)c1=O,i,i,i,i,i,nt,nt
O=C(Cn1nc(-c2ccc3c(c2)OCCO3)ccc1=O)Nc1ccc(N2CCOCC2)cc1,i,i,i,i,i,nt,nt
COc1ccc(NC(=O)Cn2c(=O)n(-c3ccccc3)c(=O)c3sccc32)c(OC)c1,i,i,i,i,i,nt,nt
COCCn1cnnc1SCC(=O)Nc1cc(OC)c([N+](=O)[O-])cc1C,i,+,i,i,i,i,i
O=C(Nc1ccccc1)c1cccc(=O)o1,i,i,i,i,i,nt,nt
CCOc1cc(NS(=O)(=O)c2ccc(NC(C)=O)cc2)c(OCC)cc1NC(=O)c1cccs1,i,41,i,i,i,28,i
COC(=O)c1cc(Nc2cc(C)c3ccc(O)cc3n2)cc(C(=O)OC)c1,i,39,i,i,i,48,i
CCCCC(=O)N/N=C/c1ccc(-c2ccc([N+](=O)[O-])cc2)o1,i,i,i,i,i,nt,nt
CN(c1cccc2cccnc12)S(=O)(=O)c1ccccc1,i,i,i,i,i,nt,nt
CCOc1ccc(N(CC)C(=O)CCS(=O)(=O)c2cccc3nonc23)cc1,i,i,i,i,i,nt,nt
O=S(=O)(NCc1ccccc1)c1ccc(S(=O)(=O)N(Cc2cccs2)CC2CCCO2)cc1 (stereo not given),i,35,i,i,i,i,i
COc1ccc(N2CSC3=C(C#N)C(c4cc(OC)ccc4OC)CC(=O)N3C2)c(OC)c1 (stereo not given),i,i,i,i,i,nt,nt
O=S1(=O)CC2N=C(N(Cc3c(F)cccc3Cl)c3ccccc3F)SC2C1 (stereo not given),i,i,i,i,i,nt,nt
COc1cc(S(=O)(=O)N2CCN(C(=O)c3ccco3)CC2)ccc1Cl,i,i,i,i,i,nt,nt
Cc1ccccc1Nc1nc(N)nc(CSc2nc3ccccc3c(=O)n2CCCO)n1,i,42,i,i,i,i,i
COc1ccc(S(=O)(=O)N2CCOCC2)cc1NC(=O)c1ccc(Cl)cc1,i,44.2,i,nt,i,32.1,i
COc1ccc2cc3c(N)nn(C(=O)Cc4ccccc4OC)c3nc2c1,i,i,i,i,i,nt,nt
CC(C)Cn1c(N)c(C(=O)CSc2ccc3c(c2)OCCO3)c(=O)n(C)c1=O,i,54,i,i,i,47,i
Cc1ccc(NC(=S)N/N=C/c2c(C)nn(-c3ccccc3)c2N2CCCC2)cc1,i,39,i,i,i,i,i
CS(=O)(=O)C1=NSC2=NC(=O)/C(=C\c3ccc(-c4ccccc4)o3)C(=N)N21,i,i,i,i,i,nt,nt
COc1cc(NC(=S)NC(=O)c2ccc(F)cc2)ccc1NC(=O)c1ccco1,i,40,i,i,i,35,i
SMILES,PP1 inh,EBNA-1 inhibitor,HCV core dimer,HCV NS3 hel inh,ZTA DNA inh,EBNA-1 inh conf,ZTA counter trip
COc1cc(NC(=O)C2Cc3ccccc3CN2S(C)(=O)=O)cc(OC)c1 (stereo not given),i,38,i,i,i,i,i
COc1ccc(C(=O)CC(=O)C(=O)Nc2ccc(OC)c(Cl)c2)cc1,i,i,i,i,i,nt,nt
COc1ccccc1N1CCN(c2ccc([N+](=O)[O-])cc2Cl)CC1,i,38.2,i,i,i,i,i
O=C(N1CCCC1)N1CCN(S(=O)(=O)c2ccccc2)CC1,i,i,i,i,i,nt,nt
CCOc1ccc(NC(=O)c2ccc(C#CC(C)(C)O)cc2)cc1,i,30,i,i,i,i,i
O=C(CSc1ncnc2c1oc1ccccc12)Nc1cccc(F)c1,i,34,i,i,i,54,i
COc1ccc(C(=O)Nc2nnc(Cc3cccs3)s2)cc1OC,i,30,i,i,i,52,i
CCn1c(CNC(=O)C23CC4CC(CC(C4)C2)C3)nnc1SCC(=O)Nc1nnc(C)s1,i,42,i,i,i,i,i
Nc1c(C(=O)NCc2ccc3c(c2)OCO3)nnn1Cc1cccc(F)c1,i,76,i,i,i,29,i
N#Cc1cc2c(nc1SCC(=O)Nc1nccs1)CCCCC2,i,30,i,i,i,i,i
CCN(CC)S(=O)(=O)c1ccc(C(=O)NN(C)C2=NS(=O)(=O)c3ccccc32)cc1,i,36,i,i,i,i,i
Cc1ccccc1N(C(=O)c1snc(C(N)=O)c1N)C(C(=O)NCC1CCCO1)c1ccc(N(C)C)cc1 (stereo not given),i,27.6,i,i,i,122.9,i
O=C(NCc1csc(-c2cccs2)n1)Nc1cccc(Cl)c1,i,28,i,i,i,i,i
COc1ccc(/C=N/NC(=O)c2cccc(Br)c2)cc1Cn1cc(Cl)cn1,i,i,i,i,i,nt,nt
COc1ccc(Cl)cc1NC(=O)C1Cc2ccccc2CN1S(C)(=O)=O (stereo not given),i,i,i,i,i,nt,nt
CN(C)c1ccc(/C=C2\CCC/C(=C\c3ccccc3)C2=O)cc1,i,i,i,i,i,nt,nt
COc1ccc(NC(=S)NNC(=S)Nc2cccc(C(F)(F)F)c2)cc1,i,169,i,i,i,83,i
O=[N+]([O-])c1ccc(Nc2nc(N/N=C/c3cccc(F)c3)nc(N3CCCC3)n2)cc1,i,i,i,i,i,nt,nt
COc1cc(NC(=O)c2sc3ncn(CC(=O)N4CCC(C)CC4)c(=O)c3c2C)cc(OC)c1OC,i,i,i,i,i,nt,nt
N#C/C(=C\c1cn(Cc2ccccc2C#N)c2ccccc12)C(=O)NCc1cccs1,i,31,i,i,i,i,i
Cc1cccc(NC(=O)/C(C#N)=C/c2ccc[nH]2)c1C,nt,nt,nt,i,nt,nt,nt
Cc1cccc(N2CCN(S(=O)(=O)c3ccc4c(c3)n(C)c(=O)c(=O)n4C)CC2C)c1 (stereo not given),i,35,i,i,i,i,i
